High-throughput results deposited in PubChem by several laboratories.
Only some compounds are listed: those with a hit (about 12% of all), similar ones and a draw of the others.
Rad51 HR inh: blocks human Rad51 in homologous recombination; hRad51 DNA strand exchange, fluorescence dequenching; inhibition, % at 10 µM; Q06609; actives 0.085% (n = 200,000);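 active = inhibition above 40% at the single screening dose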;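 note: 0% = DMSO control wells and 100% = blanks with heterologous ssDNA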
Target sequence (Q06609 whole entry, looked up): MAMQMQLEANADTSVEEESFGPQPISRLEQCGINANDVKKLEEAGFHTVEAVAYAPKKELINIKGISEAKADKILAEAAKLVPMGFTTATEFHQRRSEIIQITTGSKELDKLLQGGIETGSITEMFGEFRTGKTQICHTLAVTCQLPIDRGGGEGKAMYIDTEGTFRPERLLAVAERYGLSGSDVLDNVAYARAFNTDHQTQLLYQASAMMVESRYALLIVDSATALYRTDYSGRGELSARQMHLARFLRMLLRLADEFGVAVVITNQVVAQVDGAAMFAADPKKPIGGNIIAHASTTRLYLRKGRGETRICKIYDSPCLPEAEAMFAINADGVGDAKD
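Read-out basis: percent inhibition relative to plate controls and blanks / Assay system: human Rad51 nucleoprotein filaments preassembled on unlabelled ssDNA / Timing: filaments 15 min 37 °C, then compound 30 min / Control set: per-plate controls and blanks / Technique: fluorescence dequenching at 485/520 nm / Compound: 10 µM final, single point / Also added: Fluorescein- and BHQ1-tagged 47-mer duplex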
PKD1 kinase inh: blocks activity of human protein kinase D1 | Q15139 | PKD1 kinase fluorescence polarization assay | inhibition, % (concentration not given with the values) | actives 0.056% (n = 200,000)
Arbovirus anti: antivirals against arbovirus infection. AID 1251. inhibition, % at 10 µM. actives 0.37% (n = 200,000). arbovirus infection cell-based antiviral screen; in the data active = inhibition above about 30%
CHOP inh: CHOP inhibition in unfolded protein response. CHO-K1 CHOP-promoter luciferase, tunicamycin-induced, 15-18 h. inhibition, % at 10 µM. actives 3.8% (n = 220,000);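 active = compounds that reduced the stress-induced luciferase reporter signal by more than about 70% of percent inhibition, limit read from the data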;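 note: 0% = tunicamycin plus vehicle and 100% = wells without tunicamycin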
Lmaj promast: inhibitors of Leishmania major promastigote growth. Leishmania major promastigotes, resazurin fluorescence viability. actives 9% (n = 200,000). inhibition, % at 10 µM;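 note: promastigotes grown with compound for 44 hours at 28 °C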
Wee1 stabilizer: inhibitors of human Wee1 degradation; P30291; HeLa Luc-Wee1K328M stability, luciferase luminescence; 100% = proteasome inhibitor MG132 effect; reporter increase, % at 5 µM; actives 1.2% (n = 220,000);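 active = activation above the mean of all tested compounds plus 3 SD, set per screening run, cut at about 8.8% in these data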;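 note: cells exposed to compound for 20 h before luminescence read; 0% = DMSO alone and 100% = MG132 at 30 µM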
* marks the source's active call; other numbers are inactive results; / = no result given. Cut-off read from the data, not from the text of the source, unless noted: active = inhibition above about 50%; inactive = the rest.

SMILES	Rad51 HR inh	PKD1 kinase inh	Arbovirus anti	CHOP inh	Lmaj promast	Wee1 stabilizer
CCCC(C)NC(=O)c1sc2nc3n(c(=O)c2c1C)CCC3 (stereo not drawn)	-7	-6	-4	0	5	3
CCOc1cc(/C=N/NC(=O)c2nn(C)cc2Br)ccc1OCc1ccccc1Cl	14	1	-2	37	72*	0
CCCCC(NC(=O)c1ccccc1)C(=O)OCC(=O)N1c2ccccc2Sc2ccccc21 (stereo not drawn)	-1	-9	-11	-2	75*	-1
O=C(NC(=C(Cl)Cl)S(=O)(=O)c1ccc(Cl)cc1)c1ccccc1	13	/	/	3	/	-2
Nc1nc(SCc2ccccc2Cl)nc2nc3c(cc12)CCCC3	1	-17	7	17	-3	-1
CC(=O)c1cccc(Nc2nc(-c3cccc([N+](=O)[O-])c3)cs2)c1	-14	-8	-18	55	26	1
COc1ccc(NC(=O)CSc2nc3ncccc3[nH]2)cc1OC	1	3	1	-8	37	11*
CC(C)CCN1CCN(Cc2ccon2)CC1CCO (stereo not drawn)	/	5	4	13	-2	-2
O=C(c1ccc(Cl)cc1)c1ccc(OCC(=O)N2CCOCC2)cc1	-3	7	0	25	-11	9.6*
Cc1ccc(C(=O)N/C(=C/c2ccc(-c3cc(C(F)(F)F)ccc3Cl)o2)C(=O)NCc2cccnc2)cc1	-6	-3	-16	58	30	-1
COc1ccc(OCC(O)Cn2c(=N)n(Cc3ccccc3)c3ccccc32)cc1 (stereo not drawn)	9	4	-43	56	101*	0
C[C@@H]1CN(C2CCN(Cc3nc(C(c4ccccc4)c4ccccc4)no3)CC2)C[C@H](C)O1	1	-6	-17	-1	85*	6
CCc1cc2ccccc2nc1SCC(=O)Nc1cc(C)on1	5	0	-10	61	-4	-2
Cc1c2c(n3c(nc4ccccc43)c1C#N)N(c1ccccc1)CC2	-6	1	-1	4	53*	2
Cc1cccc(NC(=O)COC(=O)c2ccc3c(c2)OCO3)c1C	2	-1	2	7	-6	-2
CC(=O)N1CCOCCOCCN(C(C)=O)CCOCC1	-47	-2	-10	21	1	11*
CC(C)c1ccc(/C=N/NC(=O)C(=O)NCCCN2CCOCC2)cc1	/	-12	8	9	2	-1
CCOc1ccc(N2C(=O)CN(O)C=C3N=c4ccccc4=C32)cc1	/	-3	0	8	11	-2
Oc1ccccc1-c1cc(-c2ccco2)[nH]n1	-1	4	9	25	1	1
CCC(=O)Nc1nc(=S)ss1	62*	3	-3	-8	-3	2
N/C(=N\OC(=O)/C=C/c1ccc(Br)cc1)c1ccccn1	5	-10	3	26	77*	0
CC(C)CNC(=S)NC1CC2CCCC(C1)N2C1CCCCC1 (stereo not drawn)	-3	1	14	1	52*	2
COc1ccccc1/C=N/NC(=O)C(=O)Nc1ccccc1OC(F)(F)C(F)F	3	0	-17	13	-5	0
CCc1ccc(Nc2ncc3c(n2)CC(c2ccc(OC)cc2)CC3=O)cc1 (stereo not drawn)	0	-2	5	50	8	0
CSc1sc(C(=O)N(C)C)c2c1S(=O)(=O)N(C)c1ccccc1-2	-3	/	/	-3	/	0
SMILES	Rad51 HR inh	PKD1 kinase inh	Arbovirus anti	CHOP inh	Lmaj promast	Wee1 stabilizer
COC(=O)c1cccc(NC(=O)c2cccnc2C(=O)O)c1C	-4	3	1	-3	-6	2
Cc1cc2c(N=O)c(NO)ccc2[nH]1	11	10	-34	/	83*	1
O=C(NCc1n[nH]c(=S)n1-c1ccc(F)cc1)c1ccc(S(=O)(=O)N2CCOCC2)cc1	/	-1	5	82*	-3	1
Cn1c(NC(=O)c2ccc(S(=O)(=O)N3CCOCC3)cc2)cc(=O)n(C)c1=O	-2	0	-11	24	-5	2
CC1=CC(C#N)(C#N)C(C#N)(C#N)C(c2ccccc2)N1 (stereo not drawn)	-14	-2	5	32	-4	-1
Oc1ccccc1N1CCN(CC(O)COCc2ccccc2Cl)CC1 (stereo not drawn)	4	-8	23	-8	85*	1
Cc1ccc(CSCCNS(=O)(=O)c2ccccc2)cc1	-1	-9	8	22	7	1
CN(C)c1ccc(N=c2sc3ccccc3n2C)cc1	-2	7	-24	69	98*	3
O=C(CN1C(=O)COc2ccc(S(=O)(=O)N3CCCC3)cc21)NCc1ccccn1	/	/	/	-10	/	-2
Cc1ccc(NC(=O)C(OC(=O)c2ccc(O)cc2)c2ccccc2)cc1Cl (stereo not drawn)	-9	-7	-45	-6	4	-2
COC(=O)C1=CN(Cc2cccs2)C=C(C(=O)OC)C1c1cccc(Cl)c1	23	6	-10	0	-2	4
Cc1ccc(C(=O)/C=C/c2ccccc2)o1	1	2	-21	-63	83*	-2
COc1ccccc1NC(=O)CC(=O)CSc1nnc(-c2ccc(C)cc2)n1-c1ccccc1	5	-9	5	40	72*	-1
O=C(Cn1c(=O)c(=O)n(Cc2ccccc2)c2ccc(Cl)cc21)Nc1cccc(F)c1	-4	-5	10	-6	15	-2
COc1ccc(C)cc1S(=O)(=O)Nc1ccc2c(c1)OCO2	1	-5	-2	-4	0	-2
O=c1cc(N2CCCCC2)c(-c2ccccc2)nn1Cc1ccc(Cl)cc1	-10	-5	-25	71*	7	-4
O=C(CSC1=NCCS1)Nc1ccc(F)cc1	4	-6	-7	-10	-3	-2
O=C(COc1ccccc1)Nc1cccc(-c2nc3cc4ccccc4cc3[nH]2)c1	-10	-4	-26	71*	32	9
COCCCNC(=O)Cn1cc(C(C)=O)c2ccccc21	5	-10	-1	-25	-1	-2
COC(=O)C(N)CCCCN (stereo not drawn)	-8	/	/	/	/	/
CCc1ccc(NC(=O)N(Cc2ccco2)C(C)c2cccs2)cc1 (stereo not drawn)	-3	4	0	2	70*	3
CCn1cc(C(=O)Nc2cccc(NC(C)=O)c2)c2cc(OC)c(OC)cc2c1=O	/	-13	5	10	3	2
O=C(Cn1cc(SCc2cccc(Cl)c2)c2ccccc21)N1CCOCC1	-5	-3	22	27	8	11*
CCc1ccc(OCC(O)CN2CCC(CN3C(=O)c4cccc5cccc(c45)C3=O)CC2)cc1 (stereo not drawn)	/	0	-33	94*	100*	6
N#Cc1c2n(c3c(=S)nc[nH]c13)CCCCC2	-9	2	31*	-24	-2	8
Fc1ccc(NC(=S)Nc2ccccc2OC(F)F)cc1Cl	-2	-1	-9	8	12	-4
